Assay results as given in ChEMBL document CHEMBL1126263, “Development of high-affinity 5-HT3 receptor antagonists. 2. Two novel tricyclic benzamides” (J Med Chem, 1992).

Key:
Assay type in all cases: functional
Mustela putorius furo [1] = assay: Antiemetic potency was tested against cisplatin-induced emetic latency period in ferret after oral administration
In short: (§1)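 Ferret cisplatin-emesis model, iv or po pretreatment 30 or 60 min before cisplatin. Emetic latency read-out given as ED100, the dose raising emetic latency 100% over the control period. Based on 3–10 animals per dose, at least three per compound.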

Mustela putorius furo [2] = assay: Antiemetic potency was tested against cisplatin-induced emetic episodes in ferret after oral administration
In short: (§2)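 Ferret cisplatin-emesis model. Drug given iv or po, 30 or 60 min before cisplatin. Emetic episodes counted and ED50 derived from 3–10 animals per dose, at least three per compound. Control emetic episode means were reported.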

Mustela putorius furo [3] = assay: The compound was evaluated for the percentage increase in the emetic latency period to first emetic episode against cisplatin induced emesis in ferret (intravenous administration)
In short: (§3)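 Ferrets receive the test agent iv as a pretreatment before the cisplatin challenge; the table footnotes give 30 min and 60 min pretreatment times. Each dose uses 3–10 animals, with at least three doses per agent.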

Mustela putorius furo [4] = assay: Ratio of number of animals protected to the number of tested against cisplatin-induced emesis in ferret upon intravenous administration; 0/3; in short: as §3
Mustela putorius furo [5] = assay: The compound was evaluated for the percentage reduction in the emetic episodes against cisplatin induced emesis in ferret (intravenous administration); in short: as §3
Mustela putorius furo [6] = assay: Ratio of number of animals protected to the number of tested against cisplatin-induced emesis in ferret upon intravenous administration; 0/5; in short: as §3
Mustela putorius furo [7] = assay: The compound was evaluated for the percentage reduction in the emetic episodes against cisplatin-induced emesis in ferret (intravenous administration); in short: as §3
Mustela putorius furo [8] = assay: Antiemetic potency against cisplatin-induced emetic latency period in ferret after intravenous administration; in short: as §1
Mustela putorius furo [9] = assay: The compound was evaluated for the percentage increase in the emetic latency period against cisplatin-induced emesis in ferret (oral administration)
In short: (§4)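 Ferrets dosed orally in 0.5% methylcellulose vehicle 60 min before cisplatin and observed for 240 min. Scored for complete protection (protected/tested), mean % reduction in emetic episodes and mean % increase in emetic latency. Non-vomiting animals were assigned 240 min latency. Significance versus vehicle group at p<0.05 or p<0.01.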

Mustela putorius furo [10] = assay: Antiemetic potency against cisplatin-induced emetic episodes in ferret after intravenous administration; in short: as §2
Mustela putorius furo [11] = assay: Ratio of number of animals protected to the number of tested against cisplatin-induced emesis in ferret upon intravenous administration; 0/4; in short: as §3
Mustela putorius furo [12] = assay: Ratio of number of animals protected to the number of tested against cisplatin-induced emesis in ferret upon intravenous administration; 2/4; in short: as §3
Mustela putorius furo [13] = assay: Mean percent increase in emetic episode evaluated by giving RG 12915 (0.003 mg/kg) 60 min prior to cisplatin (orally) in ferret; in short: as §4
Mustela putorius furo [14] = assay: Mean percent increase in emetic episode evaluated by giving RG 12915 (0.010 mg/kg) 60 min prior to cisplatin (orally) in ferret; in short: as §4
Mustela putorius furo [15] = assay: Compound was evaluated for Percent protected by giving 0.5% methylcellulose 60 min prior to cisplatin (orally) in ferret; in short: as §4
Mustela putorius furo [16] = assay: Compound was evaluated for Percent protected by giving RG 12915 (0.003 mg/kg) 60 min prior to cisplatin (orally) in ferret; in short: as §4
Mustela putorius furo [17] = assay: Compound was evaluated for Percent protected by giving RG 12915 (0.010 mg/kg) 60 min prior to cisplatin (orally) in ferret; in short: as §4
Mustela putorius furo [18] = assay: Compound was evaluated for Percent protected by giving RG 12915 (0.03 mg/kg) 60 min prior to cisplatin (orally) in ferret; in short: as §4
Mustela putorius furo [19] = assay: Compound was evaluated for Percent protected by giving RG 12915 (0.1 mg/kg) 60 min prior to cisplatin (orally) in ferret; in short: as §4
Mustela putorius furo [20] = assay: Compound was evaluated for Percent protected by giving RG 12915 (1.0 mg/kg) 60 min prior to cisplatin (orally) in ferret; in short: as §4
Mustela putorius furo [21] = assay: Mean percent increase in emetic episode evaluated by giving RG 12915 (0.03 mg/kg) 60 min prior to cisplatin (orally) in ferret; in short: as §4
Mustela putorius furo [22] = assay: Mean percent increase in emetic episode evaluated by giving RG 12915 (0.1 mg/kg) 60 min prior to cisplatin (orally) in ferret; in short: as §4
Mustela putorius furo [23] = assay: Mean percent increase in emetic episode evaluated by giving RG 12915 (1.0 mg/kg) 60 min prior to cisplatin (orally) in ferret; in short: as §4
Mustela putorius furo [24] = assay: Ratio of no. of protected and no. of tested evaluated by giving 0.5% methylcellulose 60 min prior to cisplatin (orally) in ferret; 0/22; in short: as §4
Mustela putorius furo [25] = assay: Ratio of no. of protected and no. of tested evaluated by giving RG 12915 (0.003 mg/kg) 60 min prior to cisplatin (orally) in ferret; 1/4; in short: as §4
Mustela putorius furo [26] = assay: Ratio of no. of protected and no. of tested evaluated by giving RG 12915 (0.010 mg/kg) 60 min prior to cisplatin (orally) in ferret; 5/12; in short: as §4
Mustela putorius furo [27] = assay: Ratio of no. of protected and no. of tested evaluated by giving RG 12915 (0.03 mg/kg) 60 min prior to cisplatin (orally) in ferret; 4/4; in short: as §4
Mustela putorius furo [28] = assay: Ratio of no. of protected and no. of tested evaluated by giving RG 12915 (0.1 mg/kg) 60 min prior to cisplatin (orally) in ferret; 6/6; in short: as §4
Mustela putorius furo [29] = assay: Ratio of no. of protected and no. of tested evaluated by giving RG 12915 (1.0 mg/kg) 60 min prior to cisplatin (orally) in ferret; 7/10; in short: as §4
Mustela putorius furo [30] = assay: Mean percent reduction in emetic episode evaluated by giving RG 12915 (0.003 mg/kg) 60 min prior to cisplatin (orally) in ferret; in short: as §4
Mustela putorius furo [31] = assay: Mean percent reduction in emetic episode evaluated by giving RG 12915 (0.010 mg/kg) 60 min prior to cisplatin (orally) in ferret; in short: as §4
Mustela putorius furo [32] = assay: Mean percent reduction in emetic episode evaluated by giving RG 12915 (0.03 mg/kg) 60 min prior to cisplatin (orally) in ferret; in short: as §4
Mustela putorius furo [33] = assay: Mean percent reduction in emetic episode evaluated by giving RG 12915 (0.1 mg/kg) 60 min prior to cisplatin (orally) in ferret; in short: as §4
Mustela putorius furo [34] = assay: Mean percent reduction in emetic episode evaluated by giving RG 12915 (1.0 mg/kg) 60 min prior to cisplatin (orally) in ferret; in short: as §4
Mustela putorius furo [35] = assay: The compound was evaluated for the percentage increase in the emetic latency period to first emetic episode against cisplatin-induced emesis in ferret (intravenous administration); in short: as §3

O=C(N[C@H]1CN2CCC1CC2)c1cc(Cl)cc2c1O[C@H]1CCC[C@H]2C1
ED100 (Mustela putorius furo [1]): >1000 µg/kg
ED50 (Mustela putorius furo [2]): > 1 mg/kg

CN1CCCC1CCNC(=O)c1cc(Cl)cc2c1OC1CCCCC21 (stereo not drawn)
Increase (Mustela putorius furo [3]): -0.9%
Ratio (Mustela putorius furo [4]): 0
Reduction (Mustela putorius furo [5]): -38.1%

CCN(CC)CCNC(=O)c1cc(Cl)cc2c1OC1CCCCC21 (stereo not drawn)
Increase (Mustela putorius furo [3]): 6.5%
Ratio (Mustela putorius furo [6]): 0
Reduction (Mustela putorius furo [7]): 2.2%

O=C(N[C@H]1CN2CCC1CC2)c1cc(Cl)cc2c1O[C@H]1CCC[C@@H]2C1
ED100 (Mustela putorius furo [1]): 408 µg/kg
ED50 (Mustela putorius furo [2]): 0.085 mg/kg

O=C(NC1CN2CCC1CC2)c1cc(Cl)cc2c1OC1CCCCC21 (stereo not drawn)
ED100 (Mustela putorius furo [8]): 11 µg/kg
ED100 (Mustela putorius furo [9]): 11 µg/kg
ED50 (Mustela putorius furo [10]): 6 µg/kg
ED50 (Mustela putorius furo [2]): 0.005 mg/kg

O=C(NC1CN2CCC1CC2)c1cc(Cl)cc2c1OC1CCCC2C1 (stereo not drawn)
ED100 (Mustela putorius furo [1]): 22 µg/kg
ED50 (Mustela putorius furo [2]): 0.079 mg/kg

O=C(NCCc1c[nH]cn1)c1cc(Cl)cc2c1OC1CCCCC21 (stereo not drawn)
Increase (Mustela putorius furo [3]): 27.6%
Ratio (Mustela putorius furo [11]): 0
Reduction (Mustela putorius furo [5]): 44.4%

O=C(NCCN1CCOCC1)c1cc(Cl)cc2c1OC1CCCCC21 (stereo not drawn)
Increase (Mustela putorius furo [3]): 110.9%
Ratio (Mustela putorius furo [12]): 2
Reduction (Mustela putorius furo [5]): 48.9%

O=C(N[C@@H]1CN2CCC1CC2)c1cc(Cl)cc2c1O[C@@H]1CCCC[C@H]21
ED100 (Mustela putorius furo [1]): 258 µg/kg
ED50 (Mustela putorius furo [2]): 0.041 mg/kg

O=C(N[C@@H]1CN2CCC1CC2)c1cc(Cl)cc2c1O[C@H]1CCC[C@@H]2C1
ED100 (Mustela putorius furo [8]): 6 µg/kg
ED100 (Mustela putorius furo [1]): 10 µg/kg
ED50 (Mustela putorius furo [10]): 9 µg/kg
ED50 (Mustela putorius furo [2]): 0.007 mg/kg

O=C(N[C@@H]1CN2CCC1CC2)c1cc(Cl)cc2c1O[C@@H]1CCC[C@H]2C1
ED100 (Mustela putorius furo [1]): 290 µg/kg
ED50 (Mustela putorius furo [2]): 0.061 mg/kg

O=C(NC1CN2CCC1CC2)c1cc(Cl)cc2c3c(oc12)CCCC3 (stereo not drawn)
ED100 (Mustela putorius furo [1]): 272 µg/kg
ED50 (Mustela putorius furo [2]): 0.033 mg/kg

O=C(N[C@H]1CN2CCC1CC2)c1cc(Cl)cc2c1O[C@@H]1CCCC[C@H]21
ED100 (Mustela putorius furo [1]): >3000 µg/kg
ED50 (Mustela putorius furo [2]): 0.084 mg/kg

O=C(N[C@H]1CN2CCC1CC2)c1cc(Cl)cc2c1O[C@H]1CCCC[C@@H]21
ED100 (Mustela putorius furo [1]): 107 µg/kg
ED50 (Mustela putorius furo [2]): 0.056 mg/kg

O=C(N[C@@H]1CN2CCC1CC2)c1cc(Cl)cc2c1O[C@H]1CCCC[C@@H]21
ED100 (Mustela putorius furo [8]): 7 µg/kg
ED100 (Mustela putorius furo [9]): 5 µg/kg
ED50 (Mustela putorius furo [10]): 4 µg/kg
ED50 (Mustela putorius furo [2]): 0.004 mg/kg
Increase (Mustela putorius furo [13]): 53%
Increase (Mustela putorius furo [14]): 105%
Protected (Mustela putorius furo [15]): 0%
Protected (Mustela putorius furo [16]): 25%
Protected (Mustela putorius furo [17]): 42%
Protected (Mustela putorius furo [18]): 100%
Protected (Mustela putorius furo [19]): 100%
Protected (Mustela putorius furo [20]): 70%
Increase (Mustela putorius furo [21]): 195%
Increase (Mustela putorius furo [22]): 195%
Increase (Mustela putorius furo [23]): 171%
Ratio (Mustela putorius furo [24]): 0
Ratio (Mustela putorius furo [25]): 1
Ratio (Mustela putorius furo [26]): 5
Ratio (Mustela putorius furo [27]): 4
Ratio (Mustela putorius furo [28]): 6
Ratio (Mustela putorius furo [29]): 7
Reduction (Mustela putorius furo [30]): 24%
Reduction (Mustela putorius furo [31]): 57%
Reduction (Mustela putorius furo [32]): 100%
Reduction (Mustela putorius furo [33]): 100%
Reduction (Mustela putorius furo [34]): 90%

Cn1cccc1CCNC(=O)c1cc(Cl)cc2c1OC1CCCCC21 (stereo not drawn)
Increase (Mustela putorius furo [35]): 1%
Ratio (Mustela putorius furo [11]): 0
Reduction (Mustela putorius furo [5]): 51.7%

CN1C2CCCC1CC(NC(=O)c1nn(C)c3ccccc13)C2 (stereo not drawn) [GRANISETRON]
ED100 (Mustela putorius furo [8]): 82 µg/kg
ED100 (Mustela putorius furo [1]): 117 µg/kg

CCN(CC)CCNC(=O)c1cc(Cl)c(N)cc1OC [METOCLOPRAMIDE]
ED100 (Mustela putorius furo [8]): 2100 µg/kg
ED100 (Mustela putorius furo [1]): >5000 µg/kg

Cc1nccn1CC1CCc2c(c3ccccc3n2C)C1=O (stereo not drawn) [ONDANSETRON]
ED100 (Mustela putorius furo [8]): 15 µg/kg
ED100 (Mustela putorius furo [1]): 31 µg/kg
ED50 (Mustela putorius furo [10]): 8 µg/kg
ED50 (Mustela putorius furo [2]): 0.28 mg/kg
